Activity calls are given as the source filed them. The rule behind the calls is not given here.

Data set [1] has as its target Calcium/calmodulin-dependent protein kinase type II subunit alpha (Homo sapiens, UniProt Q9UQM7). Briefly: Inhibition of CAMK2A (unknown origin).
Data set [2] deals with Mus musculus. As to the kind of experiment: Prevention of Tgfb1 gene upregulation in 5XFAD mouse hippocampus at 1200 ppm administered as rodent chow starting from 1.5 months and measured after 7 months by Nanostring analysis. Type of data set: functional, tissue-based. The following applies: route po, time 5.5 months.
Data set [3] deals with Mus musculus. Briefly: Effect on APP processing pathway in wildtype mouse assessed as PEN2 protein signal intensity in cortex at 1200 ppm administered as rodent starting from 1.5 months and measured after 7 months (reference value: 47.716 to 128.950 %). Format: functional. The following applies: route po, time 5.5 months, 4015 h.
In data set [4] the target is Vascular endothelial growth factor receptor 2 (Homo sapiens, UniProt P35968). As to the kind of experiment: Inhibition of KDR (unknown origin).
Vascular endothelial growth factor receptor 2, sequence (P35968 whole entry): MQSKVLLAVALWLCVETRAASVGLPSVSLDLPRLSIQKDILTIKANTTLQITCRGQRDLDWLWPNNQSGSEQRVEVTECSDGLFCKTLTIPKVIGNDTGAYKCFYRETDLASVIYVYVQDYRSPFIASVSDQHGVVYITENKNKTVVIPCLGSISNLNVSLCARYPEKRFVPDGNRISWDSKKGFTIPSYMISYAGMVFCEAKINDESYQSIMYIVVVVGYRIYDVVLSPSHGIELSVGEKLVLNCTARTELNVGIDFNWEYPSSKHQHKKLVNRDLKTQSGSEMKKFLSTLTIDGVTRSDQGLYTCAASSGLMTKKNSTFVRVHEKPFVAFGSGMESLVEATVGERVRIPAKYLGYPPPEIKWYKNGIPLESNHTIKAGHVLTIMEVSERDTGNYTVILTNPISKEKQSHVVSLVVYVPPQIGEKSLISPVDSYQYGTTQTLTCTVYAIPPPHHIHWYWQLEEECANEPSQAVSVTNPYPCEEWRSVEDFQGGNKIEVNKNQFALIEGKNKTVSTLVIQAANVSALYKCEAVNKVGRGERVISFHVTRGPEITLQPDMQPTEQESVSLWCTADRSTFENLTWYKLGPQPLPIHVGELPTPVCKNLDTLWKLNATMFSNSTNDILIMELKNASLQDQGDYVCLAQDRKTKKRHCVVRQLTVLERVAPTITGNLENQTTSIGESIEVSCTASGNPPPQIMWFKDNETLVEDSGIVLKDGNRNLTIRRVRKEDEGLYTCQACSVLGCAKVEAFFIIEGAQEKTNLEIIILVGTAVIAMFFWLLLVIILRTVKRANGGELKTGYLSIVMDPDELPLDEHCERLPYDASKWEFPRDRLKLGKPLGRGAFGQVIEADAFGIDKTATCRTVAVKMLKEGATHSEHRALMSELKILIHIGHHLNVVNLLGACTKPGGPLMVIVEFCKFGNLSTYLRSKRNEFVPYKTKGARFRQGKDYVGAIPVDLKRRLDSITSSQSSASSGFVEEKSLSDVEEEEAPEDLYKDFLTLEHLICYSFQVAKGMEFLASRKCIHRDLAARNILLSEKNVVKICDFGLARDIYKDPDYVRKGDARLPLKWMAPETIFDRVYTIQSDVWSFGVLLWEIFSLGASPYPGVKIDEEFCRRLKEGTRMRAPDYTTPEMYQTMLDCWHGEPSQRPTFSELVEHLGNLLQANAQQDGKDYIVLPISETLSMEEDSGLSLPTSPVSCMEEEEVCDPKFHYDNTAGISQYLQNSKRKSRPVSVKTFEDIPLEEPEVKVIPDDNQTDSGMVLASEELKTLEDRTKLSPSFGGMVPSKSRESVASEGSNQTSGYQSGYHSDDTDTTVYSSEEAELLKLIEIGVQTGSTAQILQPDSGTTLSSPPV
For data set [5], the target named is Dual specificity tyrosine-phosphorylation-regulated kinase 4 (Homo sapiens, UniProt Q9NR20). As to the kind of experiment: Inhibition of DYRK4 (unknown origin).
Data set [6] deals with Mus musculus. Briefly: Antialzheimer activity in 5XFAD mouse assessed as time spent in perimeter zone at 1200 ppm administered as rodent chow for 10 to 24 weeks by Open field test (reference value: 169.1 to 285.1 sec). Type of data set: functional. As to conditions: route po, time 10-24 weeks.
Data set [7] is described as follows: Effect on Csf1r RPKM gene expression in wild type mouse hippocampus at 1200 ppm administered as rodent chow starting from 1.5 months and measured after 7 months by RNA-Seq analysis (reference value: 18.240 to 20.004 RPKM). Type of data set: functional. As to conditions: route po, time 5.5 months, 4015 h.
A short description of data set [8]: Drug concentration in wildtype mouse brain at 1200 ppm administered as rodent chow for 10 to 24 weeks. Format: ADME, tissue-based. As to conditions: in vivo, po, time 10-24 weeks, read-out: Ct. Summed up: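 WT or 5xFAD mice were started at 1.5 months of age on PLX5622 formulated at 1200 ppm in AIN-76A chow, with control chow as comparison. Feeding ran for 10 or 24 weeks. Terminal plasma and brain drug levels were then measured. Groups were sex-balanced and compared by two-tailed independent t-test.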

Data set [9] can be described thus: Volume of distribution at steady state in dog at 1.00 mg/kg, iv administered as single dose. Format: ADME, organism-based, Canis lupus familiaris. As to conditions: in vivo, read-out: Vdss.
The target in data set [10] is Tyrosine-protein kinase Fer (Homo sapiens, UniProt P16591). Briefly: Inhibition of FER (unknown origin).
Tyrosine-protein kinase Fer, sequence (P16591 whole entry): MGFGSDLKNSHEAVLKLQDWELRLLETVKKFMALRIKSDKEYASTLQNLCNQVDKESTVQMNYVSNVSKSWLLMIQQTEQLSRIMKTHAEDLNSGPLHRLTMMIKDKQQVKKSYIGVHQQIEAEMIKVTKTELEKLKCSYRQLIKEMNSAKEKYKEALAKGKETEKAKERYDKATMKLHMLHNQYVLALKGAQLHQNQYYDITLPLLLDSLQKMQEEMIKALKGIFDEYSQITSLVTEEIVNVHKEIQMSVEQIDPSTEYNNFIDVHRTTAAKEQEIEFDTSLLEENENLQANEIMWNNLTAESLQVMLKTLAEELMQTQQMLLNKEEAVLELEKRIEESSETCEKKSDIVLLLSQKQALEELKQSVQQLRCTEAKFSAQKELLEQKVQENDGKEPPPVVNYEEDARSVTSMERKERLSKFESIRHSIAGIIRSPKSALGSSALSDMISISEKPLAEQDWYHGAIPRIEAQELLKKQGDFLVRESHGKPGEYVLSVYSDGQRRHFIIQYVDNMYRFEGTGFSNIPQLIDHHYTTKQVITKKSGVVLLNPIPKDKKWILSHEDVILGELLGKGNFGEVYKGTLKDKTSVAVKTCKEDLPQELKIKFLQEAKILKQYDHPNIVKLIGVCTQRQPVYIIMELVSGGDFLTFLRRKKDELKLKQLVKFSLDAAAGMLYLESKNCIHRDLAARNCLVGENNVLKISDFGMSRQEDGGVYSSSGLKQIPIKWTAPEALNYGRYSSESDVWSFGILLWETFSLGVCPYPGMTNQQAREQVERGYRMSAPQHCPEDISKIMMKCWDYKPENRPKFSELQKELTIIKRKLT
Data set [11] is described as follows: Effect on Gls gene expression in wildtype mouse hippocampus assessed as percent change in Reads Per kilo base per Million mapped reads at 1200 ppm administered as rodent chow starting from 1.5 months and measured after 7 months by RNA-Seq analysis (reference value: 89.231 to 109.618 %). Type of data set: functional. As to conditions: route po, time 5.5 months, 4015 h.

Data set [12] concerns the target Tyrosine-protein kinase JAK3 (Homo sapiens, UniProt P52333). As to the kind of experiment: Inhibition of JAK3 (unknown origin).
The target in data set [13] is Inhibitor of nuclear factor kappa-B kinase subunit epsilon (Homo sapiens, UniProt Q14164). As to the kind of experiment: Inhibition of IKBKE (unknown origin).
Inhibitor of nuclear factor kappa-B kinase subunit epsilon, sequence (Q14164 whole entry): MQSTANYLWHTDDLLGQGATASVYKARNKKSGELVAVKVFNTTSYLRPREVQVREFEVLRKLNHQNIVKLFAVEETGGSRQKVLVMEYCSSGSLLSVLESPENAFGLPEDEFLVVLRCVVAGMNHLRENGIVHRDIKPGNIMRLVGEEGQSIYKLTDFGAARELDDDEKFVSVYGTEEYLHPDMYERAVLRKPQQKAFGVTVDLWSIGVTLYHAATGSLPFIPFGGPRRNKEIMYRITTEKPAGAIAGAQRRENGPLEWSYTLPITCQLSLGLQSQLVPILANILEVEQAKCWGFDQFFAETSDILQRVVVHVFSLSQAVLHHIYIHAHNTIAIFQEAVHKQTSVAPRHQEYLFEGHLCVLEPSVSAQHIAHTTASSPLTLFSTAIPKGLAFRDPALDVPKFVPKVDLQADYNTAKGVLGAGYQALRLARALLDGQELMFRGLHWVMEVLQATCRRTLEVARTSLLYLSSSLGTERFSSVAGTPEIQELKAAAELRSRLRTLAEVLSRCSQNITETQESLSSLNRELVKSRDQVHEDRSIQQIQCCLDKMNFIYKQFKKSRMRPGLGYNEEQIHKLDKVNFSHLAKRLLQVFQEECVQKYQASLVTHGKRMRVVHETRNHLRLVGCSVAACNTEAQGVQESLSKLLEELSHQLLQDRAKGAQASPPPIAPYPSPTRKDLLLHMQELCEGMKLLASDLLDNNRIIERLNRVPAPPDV
For data set [14], the target named is Serine/threonine-protein kinase N1 (Homo sapiens, UniProt Q16512). Briefly: Inhibition of PKN1 (unknown origin).
Data set [15] deals with MAP kinase-activated protein kinase 5 (Homo sapiens, UniProt Q8IW41). As to the kind of experiment: Inhibition of MAPKAPK5 (unknown origin).
Data set [16] has as its target Ribosomal protein S6 kinase alpha-4 (Homo sapiens, UniProt O75676). As to the kind of experiment: Inhibition of RPS6KA4 (unknown origin).
Data set [17] can be described thus: Effect on Csf1r RPKM gene expression in 5XFAD mouse cortex at 1200 ppm administered as rodent chow starting from 1.5 months and measured after 7 months by RNA-Seq analysis (reference value: 26.750 to 37.128 RPKM). Format: functional. As to conditions: route po, time 5.5 months, 4015 h.
Data set [18] has as its system Mus musculus. As to the kind of experiment: Antialzheimer activity in 5XFAD mouse assessed as ApoE immunoreactivity by measuring ApoE intensity of plaque core in cortex at 1200 ppm administered as rodent chow starting from 1.5 months and measured after 7 months by immunolabeling based confocal microscopic analysis (reference value: 13.88 to 87.23 a.u.). Format: functional. The following applies: route po, time 5.5 months, 4015 h.

The target of data set [19] is T1, Macrophage colony-stimulating factor 1 receptor (Mus musculus) (UniProt P09581).
T1 sequence (whole entry): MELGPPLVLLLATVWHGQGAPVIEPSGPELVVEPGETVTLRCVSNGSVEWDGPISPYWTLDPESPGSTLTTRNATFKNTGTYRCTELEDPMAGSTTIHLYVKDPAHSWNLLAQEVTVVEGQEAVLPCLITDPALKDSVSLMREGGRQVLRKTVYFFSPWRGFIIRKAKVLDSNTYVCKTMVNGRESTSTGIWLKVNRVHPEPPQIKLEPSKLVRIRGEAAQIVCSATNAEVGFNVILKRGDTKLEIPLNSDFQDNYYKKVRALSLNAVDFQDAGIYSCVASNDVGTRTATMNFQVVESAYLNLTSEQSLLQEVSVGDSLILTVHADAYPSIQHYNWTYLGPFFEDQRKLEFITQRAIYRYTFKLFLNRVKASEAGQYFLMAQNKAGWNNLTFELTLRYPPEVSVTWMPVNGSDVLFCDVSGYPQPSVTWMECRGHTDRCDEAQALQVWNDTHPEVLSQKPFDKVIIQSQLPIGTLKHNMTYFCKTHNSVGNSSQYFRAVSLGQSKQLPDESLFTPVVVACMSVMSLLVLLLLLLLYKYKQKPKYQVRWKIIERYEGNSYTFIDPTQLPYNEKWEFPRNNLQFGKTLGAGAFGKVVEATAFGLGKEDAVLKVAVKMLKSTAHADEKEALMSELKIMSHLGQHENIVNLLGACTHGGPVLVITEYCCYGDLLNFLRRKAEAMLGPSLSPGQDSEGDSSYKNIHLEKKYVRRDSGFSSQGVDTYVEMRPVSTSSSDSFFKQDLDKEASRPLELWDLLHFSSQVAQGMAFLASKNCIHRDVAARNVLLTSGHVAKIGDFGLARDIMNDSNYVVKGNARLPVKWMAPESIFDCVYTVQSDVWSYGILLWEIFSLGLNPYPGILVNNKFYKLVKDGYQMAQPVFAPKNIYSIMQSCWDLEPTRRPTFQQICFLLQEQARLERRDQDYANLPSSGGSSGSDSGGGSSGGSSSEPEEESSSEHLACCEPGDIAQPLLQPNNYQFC
As to the kind of experiment: In vivo inhibition of CSF1R in wildtype mouse assessed as number of S100bteta positive cells per FOV in […] cortex at 1200 ppm administered as rodent chow for 10 to 24 weeks by immunolabelling based confocal microscopic analysis (reference value: 296 to 337). Type of data set: functional. The following applies: route po, time 10-24 weeks.

The subject of data set [20] is Mus musculus. As to the kind of experiment: Prevention of Cx3cr1 gene upregulation in 5XFAD mouse hippocampus at 1200 ppm administered as rodent chow starting from 1.5 months and measured after 7 months by Nanostring analysis. Type of data set: functional, tissue-based. As to conditions: route po, time 5.5 months.
Data set [21] in a line: Effect on Nrg3 gene expression in wildtype mouse hippocampus assessed as percent change in Reads Per kilo base per Million mapped reads at 1200 ppm administered as rodent chow starting from 1.5 months and measured after 7 months by RNA-Seq analysis (reference value: 84.058 to 111.732 %). Type of data set: functional. The following applies: route po, time 5.5 months, 4015 h.

Data set [22] has as its system Mus musculus. As to the kind of experiment: Antialzheimer activity in 5XFAD mouse assessed as number of S100bteta positive cells per FOV in somatosensory cortex at 1200 ppm administered as rodent chow for 10 to 24 weeks by immunolabelling based confocal microscopic analysis (reference value: 283 to 357). Type of data set: functional. The following applies: route po, time 10-24 weeks.

Ribosomal protein S6 kinase alpha-4, sequence (O75676 whole entry): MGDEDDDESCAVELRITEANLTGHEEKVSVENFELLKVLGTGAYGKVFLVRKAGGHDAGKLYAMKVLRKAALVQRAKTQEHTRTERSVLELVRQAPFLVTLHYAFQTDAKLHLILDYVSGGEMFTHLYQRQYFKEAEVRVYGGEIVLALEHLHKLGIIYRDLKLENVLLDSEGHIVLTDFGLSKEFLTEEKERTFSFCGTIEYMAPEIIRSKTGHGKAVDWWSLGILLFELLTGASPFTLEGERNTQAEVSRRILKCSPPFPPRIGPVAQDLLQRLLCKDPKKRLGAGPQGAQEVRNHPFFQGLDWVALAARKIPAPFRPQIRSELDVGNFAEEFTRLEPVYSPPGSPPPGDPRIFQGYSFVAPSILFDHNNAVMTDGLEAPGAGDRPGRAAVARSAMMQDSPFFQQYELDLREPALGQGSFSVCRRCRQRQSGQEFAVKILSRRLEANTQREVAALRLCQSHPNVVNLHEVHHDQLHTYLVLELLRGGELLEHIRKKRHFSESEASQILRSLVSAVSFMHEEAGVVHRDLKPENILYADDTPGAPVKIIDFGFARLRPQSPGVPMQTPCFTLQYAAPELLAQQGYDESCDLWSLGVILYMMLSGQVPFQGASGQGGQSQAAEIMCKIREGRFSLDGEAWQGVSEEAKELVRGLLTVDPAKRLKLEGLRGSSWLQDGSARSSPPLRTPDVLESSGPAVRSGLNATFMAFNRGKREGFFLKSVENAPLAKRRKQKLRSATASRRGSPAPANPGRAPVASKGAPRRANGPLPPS
Tyrosine-protein kinase JAK3, sequence (P52333 whole entry): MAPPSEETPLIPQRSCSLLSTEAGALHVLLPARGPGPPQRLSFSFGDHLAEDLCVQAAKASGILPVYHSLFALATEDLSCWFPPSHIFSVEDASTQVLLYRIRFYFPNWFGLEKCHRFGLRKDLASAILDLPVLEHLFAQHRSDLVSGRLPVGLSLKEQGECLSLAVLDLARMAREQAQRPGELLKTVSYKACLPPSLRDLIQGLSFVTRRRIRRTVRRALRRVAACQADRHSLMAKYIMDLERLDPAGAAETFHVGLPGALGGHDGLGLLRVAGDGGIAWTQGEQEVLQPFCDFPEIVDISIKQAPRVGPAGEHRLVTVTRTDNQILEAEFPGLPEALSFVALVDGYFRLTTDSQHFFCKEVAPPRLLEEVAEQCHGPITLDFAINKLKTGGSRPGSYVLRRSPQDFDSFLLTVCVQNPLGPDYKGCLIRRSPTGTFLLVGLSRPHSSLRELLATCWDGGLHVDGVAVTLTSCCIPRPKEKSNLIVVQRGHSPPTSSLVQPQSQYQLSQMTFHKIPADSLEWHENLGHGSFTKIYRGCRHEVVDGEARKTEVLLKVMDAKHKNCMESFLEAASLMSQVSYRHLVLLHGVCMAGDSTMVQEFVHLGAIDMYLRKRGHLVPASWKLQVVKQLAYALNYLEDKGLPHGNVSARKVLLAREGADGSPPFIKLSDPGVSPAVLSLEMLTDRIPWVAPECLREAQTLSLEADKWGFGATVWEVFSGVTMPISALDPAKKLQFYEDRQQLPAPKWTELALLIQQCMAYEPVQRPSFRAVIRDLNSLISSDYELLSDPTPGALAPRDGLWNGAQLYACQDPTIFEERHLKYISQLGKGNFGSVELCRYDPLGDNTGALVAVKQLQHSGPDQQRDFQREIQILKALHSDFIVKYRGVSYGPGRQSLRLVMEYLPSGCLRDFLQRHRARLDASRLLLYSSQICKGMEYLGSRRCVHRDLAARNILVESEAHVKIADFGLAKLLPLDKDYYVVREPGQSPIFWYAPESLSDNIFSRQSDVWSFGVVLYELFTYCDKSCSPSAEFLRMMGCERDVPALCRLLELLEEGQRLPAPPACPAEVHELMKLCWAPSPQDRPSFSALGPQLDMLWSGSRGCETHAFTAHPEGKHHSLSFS

On to `COc1ncc(F)cc1CNc1ccc(Cc2c[nH]c3ncc(C)cc23)c(F)n1` [PLX-5622], for which the IC50 (usually the midpoint of a concentration-inhibition curve) is greater than 1000 nM in data set [1]; 1100 nM in data set [4]; greater than 1000 nM in [5]; greater than 1000 nM in data set [10]; greater than 1000 nM in data set [12]; greater than 1000 nM in [13]. The IC50 in [14], in data set [15] and in data set [16] was greater than 1000 nM in each case. Also, the outcome in [2] and in data set [20] was Active. For the same compound, the Activity was found to be 9.039% in data set [3]; 0.238 RPKM in [7]; 68.459% in data set [11]; 0.984 RPKM in data set [17]; 269 in [19]; 59.872% in [21]. For the same compound, the Activity in data set [22] is recorded as 307. Also, in data set [6], the Time is listed as 201.4 s. Also, the concentration in data set [8] is 3.35 µM. Besides, the Vd in data set [9] is 2.3 L/kg. Also, in [18], the Flu intensity is listed as 4.57 a.u.

Source of the values: ChEMBL document CHEMBL5649170, “Sustained microglial depletion with CSF1R inhibitor impairs parenchymal plaque development in an Alzheimer's disease model” (Nat Commun, 2019).
